Measurements: ChEMBL document CHEMBL2046393, “Enantiomeric derivatives of tokinolide B: absolute configuration and biological properties” (J Nat Prod, 2012)

Key:
Format in all cases: functional, cell-based
[1] = test system: SK-LU-1; assay: Cytotoxicity against human SKLU1 cells assessed as growth inhibition after 48 hrs by SRB assay; conditions: SK-LU-1, 48 h
Outline: (§1)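 Cell lines from NCI, grown in RPMI-1640 with 10% FBS and antibiotics at 37 °C, 5% CO2. Seeding: HCT-15 10 × 10^4 cell/well, K562 5 × 10^4 cell/mL, SKLU-1 7500 cell/mL. After 24 h, compound added for 48 h. Cells fixed in cold TCA (60 min, 4 °C), stained with 0.4% SRB, dye extracted in Tris base, OD read at 515 nm. IC50 from linear regression; means ± SEM, three replicates.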

[2] = test system: HCT-15; assay: Cytotoxicity against human HCT15 cells assessed as growth inhibition after 48 hrs by SRB assay; conditions: HCT-15, 48 h; outline: as §1
[3] = test system: K562; assay: Cytotoxicity against human K562 cells assessed as growth inhibition after 48 hrs by SRB assay; conditions: K562, 48 h; outline: as §1

Row | Compound | IC50 [1] | IC50 [2] | IC50 [3]
1 | CCCC[C@]12O[C@@]34CCCC=C3C(=O)O[C@]43[C@@H](CCC)[C@@H]4C=C(C(=O)N1[C@H](C)c1ccccc1)[C@@]32CC4 | 4.1 µM | 5.4 µM | 5.7 µM
2 | CCCC[C@@]12O[C@]34CCCC=C3C(=O)O[C@@]43[C@H](CCC)[C@H]4C=C(C(=O)N1[C@H](C)c1ccccc1)[C@]32CC4 | 5.9 µM | 8.5 µM | 21.7 µM
3 | CCCC[C@@]12O[C@]34CCCC=C3C(=O)O[C@@]43[C@H](CCC)[C@@H]4C=C(C(=O)N1[C@@H](C)c1ccccc1)[C@]32CC4 | 4.9 µM | 7.5 µM | 13.9 µM
4 | CCCC[C@]12O[C@@]34CCCC=C3C(=O)O[C@]43[C@@H](CCC)[C@H]4C=C(C(=O)N1[C@@H](C)c1ccccc1)[C@@]32CC4 | 4.3 µM | 5.2 µM | 5.2 µM
5 | CCC/C=C1\OC(=O)C2=C[C@H]3CCC21[C@]1(OC(=O)C2=C1CCC=C2)[C@@H]3CCC (mixture of isomers) | 7.1 µM | 10.5 µM | 26.6 µM
6 | CCC/C=C1\OC(=O)C2=C1CC[C@H]1[C@@H]2[C@@]2(OC(=O)C3=C2CCC=C3)[C@H]1CCC (racemic) | 13.2 µM | 44.8 µM | 46.1 µM
7 | C=C1C(=O)O[C@@H]2C[C@@H](C)[C@@H]3C=CC(=O)[C@@]3(C)[C@@H](O)[C@H]12 [HELENALIN] | 0.21 µM | 0.29 µM | 0.28 µM
